Reference: ChEMBL document CHEMBL4513216, “Probing the Open Global Health Chemical Diversity Library for Multistage-Active Starting Points for Next-Generation Antimalarials” (ACS Infect Dis, 2020)

Assay: Toxicity liver stage against HepG2, at 10uM
Assay type: cell-based
Parameters: test concentration 10 uM, cell line HepG2-A16-CD81EGFP
Settings: human, HepG2-A16-CD81EGFP cells; read-out: INHIBITION
How it was run: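 Uninfected HepG2-A16-CD81EGFP cells, 3 × 10^3 per well, 1536-well, plated on prespotted compound at 10 μM final, parasite-free screening media added to match infected plates; puromycin 10 μM positive, DMSO 0.5% negative; run in parallel with 48 h PbLuc assay at 37 °C, 5% CO2; viability by CellTiter-Glo luminescence, normalized to controls.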

Compound	cytotoxicity at 10 µM
COc1nsc2nc(C3CCCN3c3ncccn3)ccc12 (stereo unspecified)	10.5%
CCOCC(=O)N1C[C@@H](O)[C@H](N(C)Cc2ccc(OC)cc2)C1	0.307%
O=C(NC[C@]12COC[C@H]1CN(Cc1cccnc1)C2)c1ccsc1	2.95%
Cc1cccc(CO[C@H]2CO[C@@]3(CCN(S(=O)(=O)N(C)C)C3)C2)n1	7.7%
NC(=O)c1noc(Cn2ncc3ccccc3c2=O)n1	-1.26%
CC1(C)C[C@H](CCNC(=O)c2ccncc2)c2ccccc2O1	-5.55%
Cc1nc(C)n(CC2CCCCN2CCc2ccncc2)n1 (stereo unspecified)	-6.3%
COc1cccc2c1ccn2CCNC(=O)C(C)C	5.66%
OCCN1CCN(Cc2coc(-c3cccc(Cl)c3)n2)CC1	-21.6%
CCCNc1ncc(CN2CCC3(CCNC(=O)CC3)CC2)cn1	-166%
Cc1ccc(CC(=O)N2CCCC(c3cc(C)[nH]n3)C2)cn1 (stereo unspecified)	-7.2%
NC(=O)C1CCCN(C(=O)c2ccn(-c3ccc(F)cc3)n2)C1 (stereo unspecified)	-3.63%
Cc1csc2c(N3CCC(NCCCc4cnn(C)c4)CC3)ncnc12	0.301%
Cc1nc(C)n(CC2CCCN(Cc3nc(C4CC4)no3)C2)n1 (stereo unspecified)	-7.76%
Cc1ncc(CN(C)C(=O)c2ccc3c(c2O)OC(C)(C)C3)s1	6.93%
C=C(C)CN1CCN(Cc2cnc(-c3ccccc3C)nc2)CC1	-33.6%
COCCC1COC2(CCN(C(=O)c3ccco3)CC2)C1 (stereo unspecified)	3.63%
CNc1nc(N2CCN(C3CCCCC3)C(CCO)C2)nc2c1CCC2 (stereo unspecified)	-6.86%
O=C(NCC1CCCCC1)N1C[C@@H]2C[C@H](C(=O)N3CCCC3)[C@H](C1)O2	-2.48%

Compound	cytotoxicity at 10 µM
COc1c(C2CCCN2Cc2nc(C3CC3)no2)c(C)nn1C (stereo unspecified)	-1.79%
CC(=O)N1CCC(N2CC[C@H](c3nc4cc(F)ccc4o3)C2)CC1	2.23%
COCCN(C)Cc1cn(C)nc1-c1ccc2c(c1)OCCO2	-0.65%
OC1(CN2CCC(Oc3cccnc3)CC2)CNCCOC1 (stereo unspecified)	5.92%
N#Cc1ccccc1N1CCN(C(=O)NCCN2CCOCC2)CC1	1.08%
CN(Cc1nnc2n1CCC2)C(=O)NCCc1ccc2c(c1)OCO2	-4.77%
Fc1ccccc1CN1CCCC2(CCN(c3ncccn3)CC2)C1	-132%
CC(C)OCCCNC(=O)C1CCCN(c2ccc3nncn3n2)C1 (stereo unspecified)	1.77%
c1ccc(N2CCC3(COCCN(Cc4cccs4)C3)C2)nc1 (stereo unspecified)	1.85%
CN1CCN(Cc2cn3c(n2)CNCC3)CC1	7.85%
CCOc1ncccc1CNC(=O)N1CCCC1c1cccs1 (stereo unspecified)	4.93%
CN1C(=O)CC(C(=O)O)C12CCN(Cc1ccc(F)cc1Cl)CC2 (stereo unspecified)	-4.88%
CS(=O)(=O)N1CCC(Nc2ccnc3ccc(Cl)cc23)CC1	54.3%
Cc1cc(C#N)ccc1S(=O)(=O)N1CCN(C)Cc2ccccc21	5.34%
CC(C)(C)C(=O)N1CC(=O)N(Cc2ccco2)CC(O)C1 (stereo unspecified)	4.79%
COCCNc1nc(C2CCCC2)nc2c1CCNCC2	-6.4%
CCC1CN(CC(=O)NCCN(CC)CC)c2ccccc2S1 (stereo unspecified)	-1.23%
CCOCCCC(=O)NCc1cn2cc(Br)ccc2n1	2.73%
CS(=O)(=O)NCCNC(=O)C1(c2ccc(F)cc2)CC1	1.93%

Compound	cytotoxicity at 10 µM
CO[C@H]1CCN(Cc2ccoc2)C[C@@H]1Cc1ccccc1	-11.9%
CCN1CCOCC2(C1)CN(C(=O)c1c(C)noc1C)CCO2 (stereo unspecified)	13.8%
Cc1ccc(C(C)N(C)Cc2nc3c(cnn3C)c(=O)[nH]2)s1 (stereo unspecified)	-4.31%
CS(=O)(=O)NCCNC(=O)c1cnc(-c2ccccc2)nc1	5.3%
Cc1nc(C)c(C(=O)Nc2ccc(-c3nnc(N(C)C)o3)cc2)o1	1.87%
O=C(NCC(F)(F)F)C(c1cccnc1)N1CCOCC1 (stereo unspecified)	1.51%
O=C(NC1CCC(N2C(=O)CCC2=O)CC1)c1c[nH]c2ccccc12 (stereo unspecified)	-2.06%
CC(=O)N1CCC(c2cnc(-c3c(C)nn(C)c3C)cn2)CC1	-33.6%
Cc1ccc(S(=O)(=O)Nc2ccc(-n3nnn(C)c3=O)cc2)cc1	-4.1%
Cc1cc(C)n(-c2cncc(NCCNS(C)(=O)=O)n2)n1	-3.98%
Cc1cc(C2CCCN2Cc2ccn(C)c(=O)c2)on1 (stereo unspecified)	-6.04%
Cc1cccc(N2CC3(CCN(C(=O)NC(C)C)C3)CC2=O)c1 (stereo unspecified)	-3.7%
Cc1nc(-c2ccc(S(=O)(=O)N3CCSCC3)cc2)co1	5.18%
CCOc1cccc(COC(=O)c2ccc(F)cn2)n1	0.296%
Cc1ccc(-n2nnc(C(=O)NCC3CCCCC3)n2)cc1	-3.5%
Cc1cccnc1N1CC2(CCN(Cc3cnn(C)c3)C2)C1	-5.99%
CCOCC(=O)Nc1cc(-n2nnnc2C2CC2)ccc1F	-4.28%
Cc1ccc(CN2CCN(CC3CC3)[C@@H]3CS(=O)(=O)C[C@@H]32)cc1C	25.4%
